According to ChEMBL document CHEMBL1144541, “Antinociceptive and antiinflammatory activities and QSAR studies on 2-substituted-4,5-diphenyl-1H-imidazoles” (2007):

Assays:
Assay type in all cases: functional
Rattus norvegicus = assay: Antiinflammatory activity assessed as reduction of carrageenan-induced paw volume in intraperitoneally dosed Wistar rat after 3 hrs; design: scale not given: the % may be the effect or the level left
Summary of the method: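 Wistar rats of either sex (120–150 g) were dosed ip with compounds at 9.5–12.58 mg/kg in 0.2% Tween suspension. After 1 h, 0.05 ml of 1.0% w/v carrageenan in 0.9% NaCl was injected into the left hind paw. Paw volume was measured by mercury-displacement plethysmometry before injection and at 1, 2 and 3 h. Percent inhibition of the 3 h swelling was calculated.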

Mus musculus [1] = assay: Antinociceptive activity in ip dosed Swiss albino mouse assessed as latency time after 60 mins by hot plate method
Summary of the method: (§1)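 Swiss albino mice (20–25 g) were housed 7 days at 30 ± 1 °C before testing, in groups of six. Compounds were given ip at 9.5–12.58 mg/kg as a 0.2% Tween suspension. Mice were placed on a 55 ± 0.5 °C hot plate before dosing and at 15, 30, 60 and 120 min after dosing, with a 15 s cut-off. Significance was assessed by Student's t test.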

Mus musculus [2] = assay: Antinociceptive activity in ip dosed Swiss albino mouse assessed as latency time after 120 mins by hot plate method; summary of the method: as §1
Mus musculus [3] = assay: Antinociceptive activity in ip dosed Swiss albino mouse assessed as latency time after 15 mins by hot plate method; summary of the method: as §1
Mus musculus [4] = assay: Antinociceptive activity in ip dosed Swiss albino mouse assessed as latency time by hot plate method; summary of the method: as §1
Mus musculus [5] = assay: Antinociceptive activity in ip dosed Swiss albino mouse assessed as latency time after 15 mins by tail flick method
Summary of the method: (§2)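 Swiss albino mice (20–25 g) received compounds ip at 9.5–12.58 mg/kg in 0.2% Tween suspension. Tail-flick latency to radiant heat was measured, with stimulus intensity set to give a 3–4 s baseline. Readings were taken just before injection and at 15, 30, 60 and 120 min after. Significance was assessed by Student's t test.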

Mus musculus [6] = assay: Antinociceptive activity in ip dosed Swiss albino mouse assessed as latency time after 120 mins by tail flick method; summary of the method: as §2
Mus musculus [7] = assay: Antinociceptive activity in ip dosed Swiss albino mouse assessed as latency time by tail flick method; summary of the method: as §2
Mus musculus [8] = assay: Antinociceptive activity in ip dosed Swiss albino mouse assessed as latency time after 30 mins by tail flick method; summary of the method: as §2
Mus musculus [9] = assay: Antinociceptive activity in ip dosed Swiss albino mouse assessed as latency time after 60 mins by tail flick method; summary of the method: as §2
Mus musculus [10] = assay: Antinociceptive activity in ip dosed Swiss albino mouse assessed as latency time after 30 mins by hot plate method; summary of the method: as §1

| SMILES | Activity (Rattus norvegicus) [%] | Activity (Mus musculus [1]) [s] | Activity (Mus musculus [2]) [s] | Activity (Mus musculus [3]) [s] | Activity (Mus musculus [4]) [s] | Activity (Mus musculus [5]) [s] | Activity (Mus musculus [6]) [s] | Activity (Mus musculus [7]) [s] | Activity (Mus musculus [8]) [s] | Activity (Mus musculus [9]) [s] | Activity (Mus musculus [10]) [s] |
| --- | --- | --- | --- | --- | --- | --- | --- | --- | --- | --- | --- |
| c1ccc(-c2nc[nH]c2-c2ccccc2)cc1 | 20.94 | 5.05 | 5.2 | 4.83 | 4.66 | 3.92 | 4.02 | 3.9 | 4.01 | 4.01 | 4.83 |
| C=CCc1nc(-c2ccccc2)c(-c2ccccc2)[nH]1 | 32.56 | 5.33 | 5.47 | 5.08 | 4.66 | 4.02 | 4.29 | 3.98 | 4.23 | 4.27 | 5.12 |
| O=[N+]([O-])c1ccccc1-c1nc(-c2ccccc2)c(-c2ccccc2)[nH]1 | 30.24 | 4.67 | 4.71 | 4.52 | 4.5 | 4.1 | 4.39 | 4.09 | 4.38 | 4.38 | 4.62 |
| Cc1ccccc1-c1nc(-c2ccccc2)c(-c2ccccc2)[nH]1 | 18.61 | 4.79 | 5.79 | 4.55 | 4.5 | 4.12 | 5.52 | 4.11 | 4.52 | 4.98 | 4.67 |
| O=[N+]([O-])c1ccc(-c2nc(-c3ccccc3)c(-c3ccccc3)[nH]2)cc1 | 25.59 | 5.82 | 5.83 | 4.6 | 4.37 | 4.14 | 5.13 | 4.13 | 5.09 | 5.12 | 4.66 |
| O=[N+]([O-])c1cccc(-c2nc(-c3ccccc3)c(-c3ccccc3)[nH]2)c1 | 4.66 | 4.62 | 5.62 | 4.56 | 4.55 | 4.09 | 5.82 | 4.09 | 4.36 | 5.74 | 4.6 |
| COc1cccc(-c2nc(-c3ccccc3)c(-c3ccccc3)[nH]2)c1 | 37.21 | 7.42 | 8.79 | 5.02 | 4.67 | 4.12 | 7.99 | 4.12 | 4.56 | 6.75 | 6.15 |
| CN(C)c1ccc(-c2nc(-c3ccccc3)c(-c3ccccc3)[nH]2)cc1 | 69.77 | 8.33 | 10.3 | 4.76 | 4.5 | 4.45 | 10.18 | 4.26 | 6.32 | 7.93 | 7.16 |
| COc1cc(-c2nc(-c3ccccc3)c(-c3ccccc3)[nH]2)ccc1O | 58.14 | 7.92 | 8.99 | 5.23 | 4.68 | 4.12 | 8.34 | 4.16 | 5.57 | 7.18 | 6.2 |
| Oc1ccc(-c2nc(-c3ccccc3)c(-c3ccccc3)[nH]2)cc1 | 83.73 | 8.63 | 10.33 | 4.81 | 4.55 | 4.48 | 10.33 | 4.4 | 6.79 | 8.18 | 7.21 |
| COc1ccccc1-c1nc(-c2ccccc2)c(-c2ccccc2)[nH]1 | 65.12 | 8.65 | 9.25 | 4.94 | 4.9 | 4.21 | 9.23 | 4.21 | 5.98 | 7.64 | 6.89 |
| Clc1ccc(-c2nc(-c3ccccc3)c(-c3ccccc3)[nH]2)cc1 | 81.4 | 8.98 | 10.35 | 4.9 | 4.66 | 4.67 | 10.5 | 4.52 | 6.92 | 8.37 | 7.43 |
| Clc1ccccc1-c1nc(-c2ccccc2)c(-c2ccccc2)[nH]1 | 62.8 | 8.2 | 9.01 | 4.62 | 4.67 | 4.14 | 8.85 | 4.2 | 5.78 | 7.27 | 6.25 |
| Ic1ccc(-c2nc(-c3ccccc3)c(-c3ccccc3)[nH]2)cc1 | 27.91 | 6.18 | 6.18 | 4.64 | 4.45 | 4.26 | 6.5 | 4.16 | 5.21 | 5.89 | 5.33 |
| Cc1cccc(-c2nc(-c3ccccc3)c(-c3ccccc3)[nH]2)c1 | 9.31 | 4.67 | 5.72 | 4.6 | 4.56 | 4.1 | 5.93 | 4.1 | 4.48 | 5.89 | 4.63 |
| Brc1ccc(-c2nc(-c3ccccc3)c(-c3ccccc3)[nH]2)cc1 | 74.42 | 6.38 | 6.38 | 4.65 | 4.45 | 4.45 | 6.83 | 4.2 | 5.33 | 6.5 | 6.37 |
| Oc1ccccc1-c1nc(-c2ccccc2)c(-c2ccccc2)[nH]1 | 60.47 | 8.59 | 9.16 | 4.93 | 4.89 | 4.18 | 9.12 | 4.2 | 5.82 | 7.53 | 6.32 |
| c1ccc(-c2nc(-c3ccccc3)c(-c3ccccc3)[nH]2)cc1 | 30.24 | 6.07 | 6.1 | 4.58 | 4.63 | 4.13 | 5.78 | 4.13 | 4.67 | 5.12 | 5.28 |
| Cc1ccc(-c2nc(-c3ccccc3)c(-c3ccccc3)[nH]2)cc1 | 11.63 | 4.83 | 4.82 | 4.5 | 4.35 | 4.14 | 4.89 | 4.14 | 4.82 | 4.82 | 4.62 |
| Fc1ccc(-c2nc(-c3ccccc3)c(-c3ccccc3)[nH]2)cc1 | 79.07 | 9.33 | 10.83 | 4.93 | 4.78 | 4.87 | 10.67 | 4.55 | 7.14 | 8.92 | 7.5 |
| Nc1ccc(-c2nc(-c3ccccc3)c(-c3ccccc3)[nH]2)cc1 | 81.4 | 8.25 | 10.08 | 4.69 | 4.48 | 4.27 | 10.05 | 4.22 | 6.18 | 7.77 | 7.01 |
